Test results: ChEMBL document CHEMBL1141109, “Synthesis of an estrogen receptor beta-selective radioligand: 5-[18F]fluoro-(2R,3S)-2,3-bis(4-hydroxyphenyl)pentanenitrile and comparison of in vivo distribution with 16alpha-[18F]fluoro-17beta-estradiol” (J Med Chem, 2005)

Assays:
[1] = Biodistribution of [18F]FEDPN in alpha estrogen receptor knock out mouse kidney after 30 min; (n=3); format: ADME, organism-based; conditions: in vivo, 0.5 h
Procedure, shortened: (§1)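 ERKO female mice (αERKO or βERKO), rested 48 h after shipping, placed on estrogen-free chow, and staged by daily vaginal smears. Injected in a nonestrous stage with 11 µCi [18F]FEDPN in 130 µL of 10% ethanol/saline. Killed at 30 min, 1 h or 2 h. Organs counted and reported as %ID/g ± SD, three animals per point.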

[2] = Biodistribution of [18F]-FEDPN in alpha estrogen receptor knock out mouse ovaries after 1 h; (n=3); format: ADME, organism-based, Female gonad; conditions: in vivo; procedure, shortened: as §1
[3] = Biodistribution of [18F]FEDPN in beta estrogen receptor knock out mouse ovaries after 2 h; (n=3); format: ADME, organism-based, Female gonad; conditions: in vivo
Procedure, shortened: (§2)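 αERKO and βERKO mice, staged by daily vaginal smears and kept on estrogen-free chow, were studied in a nonestrous stage. Each mouse received 11 μCi of tracer in 130 μL of 10% ethanol/saline. Mice were killed at 30 min, 1 h or 2 h (n = 3 each). Organs were removed, blotted, weighed and gamma-counted against an injectate standard. Uptake is given as %ID/g ± SD.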

[4] = Biodistribution of [18F]FEDPN in rat lung after 30 min when given in tail vein; (n=5); format: ADME, organism-based; conditions: in vivo, iv, 0.5 h
Procedure, shortened: (§3)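 Immature female Sprague–Dawley rats (<25 days old) under isoflurane/O2 got 20 µCi tracer in 150 µL 20% ethanol/saline by tail vein. […] Rats were killed at 30 min, 1 h or 2 h. Organs were blotted, weighed and gamma-counted against an injectate standard. Data are %ID/g ± SD, five rats per point.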

[5] = target: Estrogen receptor (Mus musculus) (UniProt O08537+P19785); assay: Ratio of [18F]FEDPN uptake in ovaries of ERbeta KO-mouse and ERalpha KO-mouse (nonestrus) after 1 hr
Chain of Estrogen receptor (Mus musculus) (O08537 whole entry, looked up): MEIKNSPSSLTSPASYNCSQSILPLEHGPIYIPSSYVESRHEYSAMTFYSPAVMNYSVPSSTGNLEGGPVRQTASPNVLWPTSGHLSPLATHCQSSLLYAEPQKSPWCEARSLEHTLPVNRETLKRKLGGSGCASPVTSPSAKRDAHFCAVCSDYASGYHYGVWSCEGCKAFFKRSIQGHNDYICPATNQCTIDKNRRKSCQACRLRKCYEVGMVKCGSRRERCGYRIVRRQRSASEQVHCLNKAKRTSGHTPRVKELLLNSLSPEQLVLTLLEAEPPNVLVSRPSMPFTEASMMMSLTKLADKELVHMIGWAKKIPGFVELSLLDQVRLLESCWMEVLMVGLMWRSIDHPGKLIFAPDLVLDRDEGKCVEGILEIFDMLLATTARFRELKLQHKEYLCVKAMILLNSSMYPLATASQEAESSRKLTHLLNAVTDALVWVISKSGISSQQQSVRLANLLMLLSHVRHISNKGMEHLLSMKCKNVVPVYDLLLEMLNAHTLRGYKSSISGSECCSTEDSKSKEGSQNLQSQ
Chain of Estrogen receptor (Mus musculus) (P19785 whole entry, looked up): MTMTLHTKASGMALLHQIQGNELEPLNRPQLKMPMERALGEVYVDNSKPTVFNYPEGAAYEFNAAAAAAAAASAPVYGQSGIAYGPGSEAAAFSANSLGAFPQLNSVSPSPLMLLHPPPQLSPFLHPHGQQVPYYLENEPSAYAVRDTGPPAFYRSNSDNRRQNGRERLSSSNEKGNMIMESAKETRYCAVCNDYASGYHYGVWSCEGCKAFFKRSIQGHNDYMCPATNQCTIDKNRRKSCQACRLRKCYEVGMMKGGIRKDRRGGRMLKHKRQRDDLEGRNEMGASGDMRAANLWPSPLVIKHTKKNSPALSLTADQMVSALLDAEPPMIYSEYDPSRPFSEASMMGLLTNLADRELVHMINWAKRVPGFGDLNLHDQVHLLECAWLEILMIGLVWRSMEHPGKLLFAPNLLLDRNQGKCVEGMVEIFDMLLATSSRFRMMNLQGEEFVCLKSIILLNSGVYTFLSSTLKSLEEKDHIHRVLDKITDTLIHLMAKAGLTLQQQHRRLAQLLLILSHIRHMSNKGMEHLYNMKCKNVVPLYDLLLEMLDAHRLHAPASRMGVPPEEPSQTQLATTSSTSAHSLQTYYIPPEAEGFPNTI

[6] = Biodistribution of [18F]FEDPN in beta estrogen receptor knock out mouse uterus after 1 h; (n=3); format: ADME, organism-based; conditions: in vivo
Procedure, shortened: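 αERKO and βERKO mice were fed estrogen-free chow and staged by daily vaginal smears. Mice in a nonestrous stage each received 11 µCi tracer in 130 µL 10% ethanol/saline. Organs were taken at 30 min, 1 h or 2 h and gamma-counted. Uptake is expressed as %ID/g ± SD, three animals per point.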

[7] = Biodistribution of [18F]-FEDPN in rat heart after 2 hr when given in tail vein; (n=5); format: ADME, organism-based; conditions: in vivo, iv
Procedure, shortened: (§4)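 Immature female Sprague–Dawley rats (<25 days old) anesthetized with isoflurane/O2. Given 20 µCi tracer by tail vein in 150 µL of 20% ethanol/saline. […] Killed at 30 min, 1 h or 2 h. Blood and organs blotted, weighed and gamma-counted against a standard dilution of the injectate. Reported as %ID/g ± SD, n=5.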

[8] = Biodistribution of [18F]FEDPN in rat bone after 30 min when given in tail vein; (n=5); format: ADME, organism-based, Bone element; conditions: in vivo, iv, 0.5 h; procedure, shortened: as §3
[9] = Biodistribution of [18F]FEDPN in beta estrogen receptor knock out mouse blood after 30 min; (n=3); format: ADME, organism-based; conditions: in vivo, 0.5 h; procedure, shortened: as §2
[10] = Biodistribution of [18F]FEDPN in beta estrogen receptor knock out mouse muscle after 2 h; (n=3); format: ADME, organism-based, Muscle tissue; conditions: in vivo; procedure, shortened: as §2
[11] = Biodistribution of [18F]FEDPN in alpha estrogen receptor knock out mouse bone after 30 min; (n=3); format: ADME, organism-based, Bone element; conditions: in vivo, 0.5 h; procedure, shortened: as §1
[12] = Biodistribution of [18F]FEDPN in beta estrogen receptor knock out mouse spleen after 30 min; (n=3); format: ADME, organism-based; conditions: in vivo, 0.5 h; procedure, shortened: as §2
[13] = Biodistribution of [18F]FEDPN in alpha estrogen receptor knock out mouse thymus after 30 min; (n=3); format: ADME, organism-based; conditions: in vivo, 0.5 h; procedure, shortened: as §2
[14] = Biodistribution of [18F]-FEDPN in rat fat after 30 min when given in tail vein; (n=5); format: ADME, organism-based, Adipose tissue; conditions: in vivo, iv, 0.5 h; procedure, shortened: as §4
[15] = Biodistribution of [18F]FEDPN in alpha estrogen receptor knock out mouse brain after 30 min; (n=3); format: ADME, organism-based; conditions: in vivo, 0.5 h; procedure, shortened: as §1
[16] = Biodistribution of [18F]FEDPN in beta estrogen receptor knock out mouse ovaries after 30 min; (n=3); format: ADME, organism-based, Female gonad; conditions: in vivo, 0.5 h; procedure, shortened: as §2
[17] = Biodistribution of [18F]FEDPN in rat fat after 1 h block when given in tail vein; (n=5); format: ADME, organism-based, Adipose tissue; conditions: in vivo, iv; procedure, shortened: as §3
[18] = Biodistribution of [18F]FES in alpha estrogen receptor knock out mouse spleen after 2 h; (n=3); format: ADME, organism-based; conditions: in vivo
[19] = Biodistribution of [18F]FES in alpha estrogen receptor knock out mouse heart after 2 h; (n=3); format: ADME, organism-based; conditions: in vivo
Procedure, shortened: (§5)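 Female αERKO mice were rested 48 h after shipping and fed estrogen-free chow. They were staged by daily vaginal smears and studied in diestrus. Each received 13 µCi [18F]FES in 100 µL 10% ethanol/saline and was sacrificed at 30 min, 1 h or 2 h (n = 3 per time). Tissue uptake is given as %ID/g ± SD.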

[20] = Biodistribution of [18F]FES in beta estrogen receptor knock out mouse fat after 1 h; (n=3); format: ADME, organism-based, Adipose tissue; conditions: in vivo
[21] = Biodistribution of [18F]FES in beta estrogen receptor knock out mouse bone after 30 min; (n=3); format: ADME, organism-based, Bone element; conditions: in vivo, 0.5 h
[22] = Biodistribution of [18F]FES in beta estrogen receptor knock out mouse ovaries after 30 min(n=2); mice in nonestrus stage; format: ADME, organism-based, Female gonad; conditions: in vivo, 0.5 h
[23] = Biodistribution of [18F]FES in beta estrogen receptor knock out mouse spleen after 2 h; (n=3); format: ADME, organism-based; conditions: in vivo
[24] = Biodistribution of [18F]FES in beta estrogen receptor knock out mouse blood after 30 min; (n=3); format: ADME, organism-based; conditions: in vivo, 0.5 h
[25] = Biodistribution of [18F]FES in beta estrogen receptor knock out mouse thymus after 2 h; (n=3); format: ADME, organism-based; conditions: in vivo
[26] = Biodistribution of [18F]FES in beta estrogen receptor knock out mouse fat after 30 min; (n=3); format: ADME, organism-based, Adipose tissue; conditions: in vivo, 0.5 h
[27] = Biodistribution of [18F]FES in beta estrogen receptor knock out mouse ovaries after 1 h; (n=3); format: ADME, organism-based, Female gonad; conditions: in vivo
[28] = Biodistribution of [18F]FES in alpha estrogen receptor knock out mouse kidney after 1 h; (n=3); format: ADME, organism-based; conditions: in vivo; procedure, shortened: as §5
[29] = Biodistribution of [18F]FES in alpha estrogen receptor knock out mouse liver after 30 min; (n=3); format: ADME, organism-based; conditions: in vivo, 0.5 h; procedure, shortened: as §5
[30] = Biodistribution of [18F]FES in beta estrogen receptor knock out mouse brain after 2 h; (n=3); format: ADME, organism-based; conditions: in vivo
[31] = Biodistribution of [18F]FES in alpha estrogen receptor knock out mouse fat after 2 h; (n=3); format: ADME, organism-based, Adipose tissue; conditions: in vivo; procedure, shortened: as §5
[32] = Biodistribution of [18F]FES in alpha estrogen receptor knock out mouse fat after 1 h; (n=3); format: ADME, organism-based, Adipose tissue; conditions: in vivo
Procedure, shortened: (§6)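 Female αERKO mice rested 48 h after shipping and fed estrogen-free chow. Estrous stage was checked by daily vaginal smears, and mice were used in diestrus. Each received 13 µCi [18F]FES in 100 µL 10% ethanol/saline. Animals were sacrificed at 30 min, 1 h or 2 h (n = 3 each). Tissue uptake is reported as %ID/g ± SD.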

[33] = Biodistribution of [18F]FES in beta estrogen receptor knock out mouse ovaries after 2 h; (n=3); format: ADME, organism-based, Female gonad; conditions: in vivo
[34] = Biodistribution of [18F]FES in alpha estrogen receptor knock out mouse fat after 30 min; (n=3); format: ADME, organism-based, Adipose tissue; conditions: in vivo, 0.5 h; procedure, shortened: as §5
[35] = Biodistribution of [18F]FES in alpha estrogen receptor knock out mouse blood after 1 h; (n=3); format: ADME, organism-based; conditions: in vivo; procedure, shortened: as §5
[36] = Biodistribution of [18F]FES in alpha estrogen receptor knock out mouse brain after 30 min; (n=3); format: ADME, organism-based; conditions: in vivo, 0.5 h; procedure, shortened: as §6

N#C[C@H](c1ccc(O)cc1)[C@@H](CCF)c1ccc(O)cc1
Biodistribution [1]: 7.22 %ID/g
Biodistribution [2]: 0.52 %ID/g
Biodistribution [3]: 0.17 %ID/g
Biodistribution [4]: 0.71 %ID/g
Ratio [5]: 0.79
Biodistribution [6]: 0.54 %ID/g
Biodistribution [7]: 0.11 %ID/g
Biodistribution [8]: 2.12 %ID/g
Biodistribution [9]: 0.79 %ID/g
Biodistribution [10]: 0.27 %ID/g
Biodistribution [11]: 3.47 %ID/g
Biodistribution [12]: 0.87 %ID/g
Biodistribution [13]: 1.27 %ID/g
Biodistribution [14]: 0.57 %ID/g
Biodistribution [15]: 0.96 %ID/g
Biodistribution [16]: 1.4 %ID/g
Biodistribution [17]: 0.21 %ID/g

C[C@]12CC[C@@H]3c4ccc(O)cc4CC[C@H]3[C@@H]1C[C@@H](F)[C@@H]2O [FLUOROESTRADIOL]
Biodistribution [18]: 0.18 %ID/g
Biodistribution [19]: 0.1 %ID/g
Biodistribution [20]: 1.07 %ID/g
Biodistribution [21]: 1.28 %ID/g
Biodistribution [22]: 6.6 %ID/g
Biodistribution [23]: 0.37 %ID/g
Biodistribution [24]: 0.67 %ID/g
Biodistribution [25]: 0.38 %ID/g
Biodistribution [26]: 2.01 %ID/g
Biodistribution [27]: 5.61 %ID/g
Biodistribution [28]: 1.07 %ID/g
Biodistribution [29]: 7.47 %ID/g
Biodistribution [30]: 0.14 %ID/g
Biodistribution [31]: 0.09 %ID/g
Biodistribution [32]: 0.14 %ID/g
Biodistribution [33]: 3.4 %ID/g
Biodistribution [34]: 1.51 %ID/g
Biodistribution [35]: 0.21 %ID/g
Biodistribution [36]: 0.41 %ID/g
